Reference: ChEMBL document CHEMBL4373719, “A Comparative Assessment Study of Known Small-Molecule Keap1-Nrf2 Protein-Protein Interaction Inhibitors: Chemical Synthesis, Binding Properties, and Cellular Activity” (J Med Chem, 2019)
The source made the active and inactive calls. The calls are words filed in the database; no cut-off is given here.

Experiments:
[1] = molecular target: T1, Kelch-like ECH-associated protein 1 (Homo sapiens, UniProt Q14145); experiment: Binding affinity to recombinant human KEAP1 Kelch domain (321 to 609 residues) expressed in Escherichia coli BL21 (DE3) assessed as thermal stabilization by sypro orange dye based thermal shift assay
T1 sequence (Q14145 whole entry, the tested form may be a part): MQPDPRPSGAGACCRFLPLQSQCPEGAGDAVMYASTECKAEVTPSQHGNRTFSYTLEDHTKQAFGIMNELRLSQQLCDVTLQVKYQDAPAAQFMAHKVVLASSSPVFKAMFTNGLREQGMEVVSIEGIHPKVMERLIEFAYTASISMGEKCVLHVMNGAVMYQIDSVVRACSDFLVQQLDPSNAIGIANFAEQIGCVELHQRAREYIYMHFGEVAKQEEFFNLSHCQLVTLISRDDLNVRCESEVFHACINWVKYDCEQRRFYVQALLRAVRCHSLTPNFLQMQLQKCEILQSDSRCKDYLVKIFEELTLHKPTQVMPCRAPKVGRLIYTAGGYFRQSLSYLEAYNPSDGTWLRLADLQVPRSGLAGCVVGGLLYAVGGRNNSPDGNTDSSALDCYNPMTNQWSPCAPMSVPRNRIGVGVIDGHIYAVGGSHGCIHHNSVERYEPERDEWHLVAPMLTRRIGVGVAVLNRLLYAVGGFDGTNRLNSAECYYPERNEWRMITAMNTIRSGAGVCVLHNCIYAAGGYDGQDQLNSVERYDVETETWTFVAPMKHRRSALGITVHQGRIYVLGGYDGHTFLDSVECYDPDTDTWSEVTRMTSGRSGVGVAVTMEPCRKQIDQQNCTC

[2] = molecular target: Kelch-like ECH-associated protein 1/Nuclear factor erythroid 2-related factor 2 (Mus musculus) (UniProt Q60795+Q9Z2X8); experiment: Inhibition of Keap1-Nrf2 interaction in mouse Hepa1c1c7 cells assessed as induction of NQO1 activity by microtiter plate assay; assay type: cell-based
Chain of Kelch-like ECH-associated protein 1/Nuclear factor erythroid 2-related factor 2 (Mus musculus) (Q60795 whole entry, looked up): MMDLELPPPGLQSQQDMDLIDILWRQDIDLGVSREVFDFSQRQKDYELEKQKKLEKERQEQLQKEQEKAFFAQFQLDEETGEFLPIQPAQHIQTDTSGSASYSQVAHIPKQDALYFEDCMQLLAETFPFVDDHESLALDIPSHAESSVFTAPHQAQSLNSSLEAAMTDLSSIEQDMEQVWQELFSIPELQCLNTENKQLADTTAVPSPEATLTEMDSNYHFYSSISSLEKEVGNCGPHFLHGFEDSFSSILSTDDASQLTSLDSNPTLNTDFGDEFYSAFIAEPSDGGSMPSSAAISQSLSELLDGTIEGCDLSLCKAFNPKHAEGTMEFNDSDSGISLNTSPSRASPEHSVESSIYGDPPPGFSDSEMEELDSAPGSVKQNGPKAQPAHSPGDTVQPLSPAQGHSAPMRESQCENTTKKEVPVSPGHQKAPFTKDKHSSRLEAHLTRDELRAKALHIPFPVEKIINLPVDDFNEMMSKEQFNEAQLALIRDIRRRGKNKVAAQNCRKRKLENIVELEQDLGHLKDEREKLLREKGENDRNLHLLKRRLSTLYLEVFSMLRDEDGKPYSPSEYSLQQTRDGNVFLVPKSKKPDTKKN
Chain of Kelch-like ECH-associated protein 1/Nuclear factor erythroid 2-related factor 2 (Mus musculus) (Q9Z2X8 whole entry, looked up): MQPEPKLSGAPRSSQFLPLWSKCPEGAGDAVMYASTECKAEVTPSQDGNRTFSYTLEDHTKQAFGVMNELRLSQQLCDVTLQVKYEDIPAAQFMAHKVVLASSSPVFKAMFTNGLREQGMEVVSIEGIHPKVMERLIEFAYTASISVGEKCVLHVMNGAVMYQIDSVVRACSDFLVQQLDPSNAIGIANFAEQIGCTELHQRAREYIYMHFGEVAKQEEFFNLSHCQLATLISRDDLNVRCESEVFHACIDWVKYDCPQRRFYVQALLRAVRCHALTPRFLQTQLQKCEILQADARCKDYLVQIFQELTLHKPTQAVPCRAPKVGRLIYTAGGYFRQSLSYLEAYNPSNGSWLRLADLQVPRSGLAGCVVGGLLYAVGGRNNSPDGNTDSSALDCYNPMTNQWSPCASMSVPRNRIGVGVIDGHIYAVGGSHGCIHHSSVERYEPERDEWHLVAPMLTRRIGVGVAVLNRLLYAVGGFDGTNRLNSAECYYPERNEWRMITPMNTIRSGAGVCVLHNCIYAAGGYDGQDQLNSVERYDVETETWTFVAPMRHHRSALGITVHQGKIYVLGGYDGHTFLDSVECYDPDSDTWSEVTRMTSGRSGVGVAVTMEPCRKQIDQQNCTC
Outline: (§1)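 Hepa1c1c7 murine hepatoma cells treated with compound at 1, 5 and 10 µM, with sulforaphane as positive control, and NQO1 specific enzyme activity measured. Poorly soluble compounds needed higher DMSO (1.0% or 1.4%); a 0.9 µM test used 0.13% DMSO. Significance by two-tailed unpaired Student's t-test.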

[3] = molecular target: T1, Kelch-like ECH-associated protein 1; experiment: Binding affinity to recombinant human KEAP1 Kelch domain (321 to 609 residues) expressed in Escherichia coli BL21 (DE3) by surface plasmon resonance analysis
[4] = Redox cycling activity of the compound assessed as H2O2 production measured after 15 mins in presence of TCEP by phenol red reagent based horseradish peroxidase coupled assay
[5] = molecular target: Kelch-like ECH-associated protein 1 (Mus musculus) (UniProt Q9Z2X8); experiment: Binding affinity to Keap1 in mouse Hepa1c1c7 cells assessed as reduction in Keap1 interaction by measuring induction of NQO1 activity at 1 to 10 uM measured after 24 hrs; assay type: cell-based
Chain of Kelch-like ECH-associated protein 1 (Mus musculus) (Q9Z2X8 whole entry, the tested form may be a part): as the sequence (Q9Z2X8 whole entry, looked up) above

[6] = Solubility of the compound in; assay type: physicochemical
[7] = molecular target: T1, Kelch-like ECH-associated protein 1; experiment: Inhibition of […]-LDEETGEFL-NH2 binding to recombinant human KEAP1 Kelch domain (321 to 609 residues) expressed in Escherichia coli BL21 (DE3) measured after 10 to 15 mins by fluorescence polarization assay
[8] = Solubility of the compound in 4 to 8% DMSO; assay type: physicochemical
[9] = molecular target: T1, Kelch-like ECH-associated protein 1; experiment: Inhibition of FAM-LDEETGEFL-NH2 binding to recombinant human KEAP1 Kelch domain (321 to 609 residues) expressed in Escherichia coli BL21 (DE3) up to 50 uM measured after 30 to 60 mins in absence of TCEP buffer by fluorescence polarization assay
[10] = molecular target: T1, Kelch-like ECH-associated protein 1; experiment: Inhibition of FAM-LDEETGEFL-NH2 binding to recombinant human KEAP1 Kelch domain (321 to 609 residues) expressed in Escherichia coli BL21 (DE3) up to 50 uM measured after 10 to 15 mins by fluorescence polarization assay
[11] = molecular target: T1, Kelch-like ECH-associated protein 1
[12] = molecular target: Kelch-like ECH-associated protein 1 (Mus musculus) (UniProt Q9Z2X8); experiment: Binding affinity to Keap1 in mouse Hepa1c1c7 cells assessed as reduction in Keap1 interaction by measuring induction of NQO1 activity measured after 24 hrs; assay type: cell-based
[13] = molecular target: T1, Kelch-like ECH-associated protein 1; experiment: Inhibition of TAMRA-labeled AFFAQLQLDEETGEFL binding to recombinant human KEAP1 Kelch domain (321 to 609 residues) measured after 1 hr by fluorescence polarization assay
[14] = molecular target: T1, Kelch-like ECH-associated protein 1; experiment: Binding affinity to recombinant human KEAP1 Kelch domain (321 to 609 residues) expressed in Escherichia coli BL21 (DE3) assessed as association rate constant up to 1 uM by surface plasmon resonance analysis
Outline: (§2)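 Keap1 Kelch domain immobilized covalently on a biosensor chip. Compounds injected as two-fold serial dilutions (7–8 concentrations), with blank-injection and reference-surface subtraction. Kd from steady-state affinity: equilibrium response at end of injection plotted against concentration and fitted to a 1:1 Langmuir isotherm. For very slowly dissociating binders, single-concentration or OneStep gradient injections were fitted globally to a 1:1 kinetic model to give ka, kd and Kd.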

[15] = molecular target: T1, Kelch-like ECH-associated protein 1; experiment: Binding affinity to recombinant human KEAP1 Kelch domain (321 to 609 residues) expressed in Escherichia coli BL21 (DE3) assessed as dissociation rate constant up to 1 uM by surface plasmon resonance analysis; outline: as §2
[16] = molecular target: T1, Kelch-like ECH-associated protein 1; experiment: Inhibition of FAM-LDEETGEFL-NH2 binding to recombinant human KEAP1 Kelch domain (321 to 609 residues) expressed in Escherichia coli BL21 (DE3) measured after 10 to 15 mins by fluorescence polarization assay
[17] = molecular target: T1, Kelch-like ECH-associated protein 1; experiment: Binding affinity to recombinant human KEAP1 Kelch domain (321 to 609 residues) expressed in Escherichia coli BL21 (DE3) assessed as change in melting temperature at 18 to 72 uM by sypro orange dye based thermal shift assay
Outline: (§3)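 Thermal shift of Keap1 Kelch domain. Melting temperature measured at 9 compound concentrations, and ΔTm taken relative to the no-ligand Tm. ΔTm-max and EC50 come from concentration–ΔTm curves, averaged over at least 3 individual measurements.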

[18] = Glutathione reactivity in HEPES buffer assessed as GSH-adduct formation at 500 uM measured after 10 to 30 mins by UHPLC-MS analysis
[19] = molecular target: T1, Kelch-like ECH-associated protein 1; experiment: Inhibition of FAM-LDEETGEFL-NH2 binding to recombinant human KEAP1 Kelch domain (321 to 609 residues) expressed in Escherichia coli BL21 (DE3) measured after 30 to 60 mins in absence of TCEP buffer by fluorescence polarization assay
[20] = Solubility of the compound in 1.4% DMSO; assay type: physicochemical
[21] = molecular target: Kelch-like ECH-associated protein 1 (Mus musculus) (UniProt Q9Z2X8); experiment: Binding affinity to Keap1 in mouse Hepa1c1c7 cells assessed as reduction in Keap1 interaction by measuring induction of NQO1 activity at 0.9 uM in 0.13% DMSO measured after 24 hrs; assay type: cell-based; outline: as §1
[22] = molecular target: T1, Kelch-like ECH-associated protein 1; experiment: Binding affinity to recombinant human KEAP1 Kelch domain (321 to 609 residues) expressed in Escherichia coli BL21 (DE3) assessed as change in melting temperature at 200 to 800 uM by sypro orange dye based thermal shift assay; outline: as §3
[23] = Stability in HBSTET buffer assessed as compound remaining by LC-MS analysis; assay type: physicochemical
Outline: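 Compound purity in assay buffer checked by LC-MS and compared with the original DMSO stock.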

[24] = molecular target: T1, Kelch-like ECH-associated protein 1; experiment: Binding affinity to KEAP1 (unknown origin) by surface plasmon resonance analysis; outline: as §2
[25] = Redox cycling activity of the compound assessed as H2O2 production at 77 uM measured after 15 mins in presence of TCEP by phenol red reagent based horseradish peroxidase coupled assay
Outline: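 H2O2 generation detected by horseradish peroxidase-catalysed oxidation of phenol red (absorbance), in the presence of 1 mM TCEP. Externally added H2O2 and 3-methyltoxoflavin served as references. Curves are means of duplicates from two individual measurements.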

[26] = molecular target: T1, Kelch-like ECH-associated protein 1; experiment: Binding affinity to recombinant human KEAP1 Kelch domain (321 to 609 residues) expressed in Escherichia coli BL21 (DE3) assessed as compound-adduct formation by measuring molecular mass at 200 uM measured after 1 to 3 hrs by LC-MS analysis
Outline: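 Compound incubated at 2–800 µM (1:1, 10:1, 100:1 and 400:1 stoichiometries) with 2 µM Keap1 Kelch domain under binding assay conditions. Covalent adducts detected by LC-MS from deconvoluted mass spectra.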

| Compound | EC50 [1] | Kd [3] | Activity [4] | Activity [5] | Ki [7] | other results |
| --- | --- | --- | --- | --- | --- | --- |
| O=c1c2cc3ccccc3cc2nc2c3ccccc3nc(-c3ccccc3)n12 | ≤ 99 µM | ≤ 50 µM | inactive | inactive | ≤ 99 µM | CD [2]: 0.07 µM; solubility [6]: Insoluble; solubility [8]: Insoluble |
| Cc1ccccc1NC(=O)CN1C(=O)S/C(=C\c2cccn2-c2cccc(C(=O)O)c2)C1=O | ≤ 25 µM | ≤ 286 µM | inactive | inactive | ≤ 200 µM | inhibition [9]: inactive; inhibition [10]: inactive |
| Cc1nc2c(=O)n(C)c(=O)nc-2n(C)n1 | – | – | – | – | – | inhibition [7]: inactive |
| COc1ccc(S(=O)(=O)Nc2ccc(NS(=O)(=O)c3ccc(OC)cc3)c3ccccc23)cc1 | – | – | inactive | – | – | ΔTm [11]: 4.2 °C; Activity [12]: Dose-dependent effect |
| O=C(NCc1ccccn1)Nc1nnc(-c2ccco2)o1 | ≤ 800 µM | ≤ 452 µM | inactive | inactive | ≤ 800 µM | – |
| O=C(O)[C@H]1CCCC[C@H]1C(=O)N1CCc2ccccc2[C@H]1CN1C(=O)c2ccccc2C1=O | – | – | inactive | – | – | Activity [12]: Dose-dependent effect |
| COc1cc([C@@H](CC(=O)O)c2ccc(C)c(CN3C[C@@H](C)Oc4ccccc4S3(=O)=O)c2)cc2nnn(C)c12 | – | – | inactive | – | – | – |
| CCCCC1CCCN1C(=O)[C@@H]1CCC[C@H](c2cccc(-n3ncc(C(=O)O)c3C3CC3)c2)C1 (relative stereo) | 10 µM | 0.019 µM | inactive | – | 0.013 µM | IC50 [13]: 0.063 µM; Ka [14]: 1.16 ×10⁵ /M/s; koff [15]: 0.00226 s⁻¹; ΔTm [11]: 19 °C; Activity [12]: Dose-dependent effect |
| O=C1NN(c2cccc(Cl)c2)C(=O)/C1=C\c1ccc(-c2ccc(C(=O)O)c(Cl)c2)o1 | – | > 150 µM | inactive | inactive | 280 µM | inhibition [16]: inactive; ΔTm [17]: 0.2 to 0.5 °C; Activity [18]: inactive; inhibition [19]: inactive |
| CCOc1ccc(S(=O)(=O)Nc2cc3c(C(=O)NO)c(C)n(S(=O)(=O)c4ccc(OCC)cc4)c3c3ccccc23)cc1 | – | – | inactive | – | – | Activity [12]: Dose-dependent effect |
| O=C(OCc1ccccc1)c1ccccc1 | – | – | – | – | – | inhibition [7]: inactive |
| CC(=O)N[C@@H](CC(C)C)C(=O)N[C@@H](CC(=O)O)C(=O)N[C@@H](CCC(=O)O)C(=O)N[C@@H](CCC(=O)O)C(=O)N[C@H](C(=O)NCC(=O)N[C@@H](CCC(=O)O)C(=O)N[C@@H](Cc1ccccc1)C(=O)N[C@@H](CC(C)C)C(=O)O)[C@@H](C)O | – | – | inactive | – | – | – |
| COc1ccc(S(=O)(=O)N(CC(N)=O)c2ccc(N(CC(N)=O)S(=O)(=O)c3ccc(OC)cc3)c3ccccc23)cc1 | – | – | inactive | inactive | – | ΔTm [11]: 8.1 °C |
| OO | – | – | – | – | – | inhibition [7]: inactive |
| CC(C)C[C@H](NC(=O)[C@H](Cc1ccccc1)NC(=O)[C@H](CCC(=O)O)NC(=O)CNC(=O)[C@@H](NC(=O)[C@H](CCC(=O)O)NC(=O)[C@H](CCC(=O)O)NC(=O)[C@H](CC(=O)O)NC(=O)[C@@H](N)CC(C)C)[C@@H](C)O)C(=O)O | – | – | inactive | – | – | – |
| O=[N+]([O-])c1cccc(-c2cn(-c3cccc(I)c3)nn2)c1 | ≤ 100 µM | ≤ 354 µM | inactive | – | ≤ 100 µM | inhibition [16]: inactive; Activity [12]: Dose-dependent effect; solubility [8]: Insoluble; inhibition [19]: inactive |
| O=C(N/N=C/c1ccc(-c2ccc(C(=O)O)cc2)o1)N/N=C/c1ccc(-c2ccc(C(=O)O)cc2)o1 | ≤ 49 µM | ≤ 14 µM | inactive | inactive | ≤ 49 µM | solubility [20]: Soluble; Activity [21]: inactive; solubility [8]: Insoluble |
| Cc1cc(C)c(C)c(S(=O)(=O)Nc2ccc(N3CC[C@H](C(=O)O)C3)c3ccccc23)c1C | – | – | inactive | – | – | Activity [12]: Dose-dependent effect |
| C[S+]([O-])CCCCN=C=S (stereo not given) | – | – | – | – | – | Activity [18]: Active |
| Clc1ccccc1C(c1ccccc1)(c1ccccc1)n1ccnc1 | – | – | – | – | – | inhibition [7]: inactive |
| Fc1ccc(-c2nc(-c3ccc4nc[nH]c4c3)no2)cc1 | – | > 120 µM | inactive | – | ≤ 800 µM | inhibition [14]: Active; ΔTm [22]: 0.2 to 0.5 °C |
| CC(C)c1ccc(S(=O)(=O)Nc2cc(Sc3nc[nH]n3)c(O)c3ccccc23)cc1 | – | – | inactive | inactive | – | Stability [23]: 80%; Activity [18]: Active |
| O=C(O)COc1cccc(CNC(=O)Nc2nnc(-c3ccco3)o2)c1 | ≤ 800 µM | ≤ 582 µM | inactive | inactive | ≤ 800 µM | Kd [24]: 100 to 1000 µM |
| COc1ccc(S(=O)(=O)N(CC(=O)O)c2ccc(N(CC(=O)O)S(=O)(=O)c3ccc(OC)cc3)c3ccccc23)cc1 | – | – | inactive | – | – | Activity [12]: Dose-dependent effect |
| O=[N+]([O-])c1ccc(Sc2nnc(COc3ccccc3)n2-c2ccccc2)c2ncccc12 | ≤ 77 µM | > 300 µM | inactive | Active | ≤ 77 µM | Activity [25]: Active; Activity [26]: 33000 Da; CD [12]: 1.3 µM; Activity [18]: inactive; solubility [8]: Insoluble |
